Reference: ChEMBL document CHEMBL4819139, “Green synthesis of therapeutically active 1,3,4-oxadiazoles as antioxidants, selective COX-2 inhibitors and their in silico studies” (Bioorg Med Chem Lett, 2021)
Values after ≈ are worked out from the molar mass of the structure shown.

Experiments:
[1] = target: T1, Prostaglandin G/H synthase 2 (Homo sapiens, UniProt P35354); test: Inhibition of COX-2 (unknown origin)
T1 sequence (P35354 whole entry): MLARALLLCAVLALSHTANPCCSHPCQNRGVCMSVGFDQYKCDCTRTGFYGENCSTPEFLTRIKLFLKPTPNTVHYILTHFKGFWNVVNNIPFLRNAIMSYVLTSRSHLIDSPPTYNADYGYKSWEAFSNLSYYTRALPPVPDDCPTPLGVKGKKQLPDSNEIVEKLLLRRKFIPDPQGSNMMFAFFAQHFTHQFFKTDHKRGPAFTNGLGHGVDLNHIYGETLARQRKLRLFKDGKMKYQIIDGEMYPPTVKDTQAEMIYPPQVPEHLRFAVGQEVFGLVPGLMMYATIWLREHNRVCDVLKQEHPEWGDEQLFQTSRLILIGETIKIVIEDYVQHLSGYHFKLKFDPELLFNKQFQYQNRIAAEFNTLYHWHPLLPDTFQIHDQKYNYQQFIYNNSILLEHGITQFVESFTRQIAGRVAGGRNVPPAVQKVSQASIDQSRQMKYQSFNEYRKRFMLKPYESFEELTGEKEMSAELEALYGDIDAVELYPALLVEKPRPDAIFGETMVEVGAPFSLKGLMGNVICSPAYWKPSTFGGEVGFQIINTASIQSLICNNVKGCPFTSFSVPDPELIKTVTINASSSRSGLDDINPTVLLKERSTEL
Procedure, shortened: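 Percent COX-2 inhibition was measured at several compound concentrations. Mefenamic acid served as the reference standard.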

[2] = target: Prostaglandin G/H synthase 1 (Homo sapiens, UniProt P23219); test: Inhibition of COX-1 (unknown origin)
[3] = Antioxidant activity assessed as DPPH free radical scavenging activity in iron free medium; format: functional

Chain of Prostaglandin G/H synthase 1 (P23219 whole entry): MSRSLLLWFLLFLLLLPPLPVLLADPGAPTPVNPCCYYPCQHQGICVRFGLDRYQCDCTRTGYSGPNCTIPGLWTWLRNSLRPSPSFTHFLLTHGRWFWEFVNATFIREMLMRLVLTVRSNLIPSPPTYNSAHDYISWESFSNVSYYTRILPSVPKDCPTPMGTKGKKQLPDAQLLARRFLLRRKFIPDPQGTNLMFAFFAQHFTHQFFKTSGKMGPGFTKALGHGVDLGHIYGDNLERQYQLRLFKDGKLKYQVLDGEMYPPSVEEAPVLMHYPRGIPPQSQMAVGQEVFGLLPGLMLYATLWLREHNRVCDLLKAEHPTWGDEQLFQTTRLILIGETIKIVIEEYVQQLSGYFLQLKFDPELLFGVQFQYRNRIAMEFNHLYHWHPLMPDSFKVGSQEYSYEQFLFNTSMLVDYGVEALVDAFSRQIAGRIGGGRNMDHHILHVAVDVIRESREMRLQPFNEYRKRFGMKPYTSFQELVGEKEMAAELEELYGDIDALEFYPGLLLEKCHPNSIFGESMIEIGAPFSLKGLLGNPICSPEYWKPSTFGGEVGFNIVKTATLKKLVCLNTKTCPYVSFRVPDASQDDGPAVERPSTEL

| SMILES | IC50 [1] | IC50 [2] | IC50 [3] |
| --- | --- | --- | --- |
| Cc1cc(C)c2c(CSc3nnc(CSc4nc5ccccc5o4)o3)cc(=O)oc2c1 | 55.4 µM | 1120 µM | 33.41 µg/mL (≈ 74 µM) |
| O=c1cc(CSc2nnc(CSc3nc4ccccc4o3)o2)c2ccc3ccccc3c2o1 | 27.1 µM | 919 µM | 23.71 µg/mL (≈ 50.1 µM) |
| Cc1ccc2oc(=O)cc(CSc3nnc(CSc4nc5ccccc5o4)o3)c2c1 | 45.6 µM | 562 µM | 24.04 µg/mL (≈ 54.9 µM) |
| O=c1cc(CSc2nnc(CSc3nc4ccccc4o3)o2)c2c(ccc3ccccc32)o1 | 51.9 µM | 226 µM | 45.86 µg/mL (≈ 96.8 µM) |
| O=c1cc(CSc2nnc(CSc3nc4cc(Cl)ccc4o3)o2)c2c(ccc3ccccc32)o1 | 34.8 µM | 642 µM | 26.78 µg/mL (≈ 52.7 µM) |
| O=c1cc(CSc2nnc(CSc3nc4cc(Cl)ccc4o3)o2)c2ccc3ccccc3c2o1 | 22.3 µM | 558 µM | 23.95 µg/mL (≈ 47.1 µM) |
| Cc1cc(C)c2c(CSc3nnc(CSc4nc5cc(Cl)ccc5o4)o3)cc(=O)oc2c1 | 27.2 µM | 505 µM | 26.98 µg/mL (≈ 55.5 µM) |
| COc1ccc2oc(=O)cc(CSc3nnc(CSc4nc5cc(Cl)ccc5o4)o3)c2c1 | 91.3 µM | 1180 µM | 52.85 µg/mL (≈ 108 µM) |
| COc1ccc2oc(=O)cc(CSc3nnc(CSc4nc5ccccc5o4)o3)c2c1 | 72.6 µM | 230 µM | 63.09 µg/mL (≈ 139 µM) |
| Cc1ccc2c(CSc3nnc(CSc4nc5cc(Cl)ccc5o4)o3)cc(=O)oc2c1 | 29 µM | 308 µM | 27.73 µg/mL (≈ 58.8 µM) |
| Cc1ccc2c(CSc3nnc(CSc4nc5ccccc5o4)o3)cc(=O)oc2c1 | 54.3 µM | 199 µM | 49.87 µg/mL (≈ 114 µM) |
| Cc1ccc2oc(=O)cc(CSc3nnc(CSc4nc5cc(Cl)ccc5o4)o3)c2c1 | 115 µM | 437 µM | 48.69 µg/mL (≈ 103 µM) |
| O=C1O[C@H]([C@@H](O)CO)C(O)=C1O [ASCORBIC ACID] | – | – | 25.74 µg/mL (≈ 146 µM) |
| Cc1cccc(Nc2ccccc2C(=O)O)c1C [MEFENAMIC ACID] | 104 µM | 772 µM | – |
